The structures appear in SMILES notation. Activity calls are given as the source filed them. The rule behind the calls is not given here.

Usually IC50 stands for the concentration at which inhibition is half-maximal.

Assay [1] deals with T1, Receptor-type tyrosine-protein kinase FLT3 (Homo sapiens, UniProt P36888).
T1 sequence (P36888 whole entry): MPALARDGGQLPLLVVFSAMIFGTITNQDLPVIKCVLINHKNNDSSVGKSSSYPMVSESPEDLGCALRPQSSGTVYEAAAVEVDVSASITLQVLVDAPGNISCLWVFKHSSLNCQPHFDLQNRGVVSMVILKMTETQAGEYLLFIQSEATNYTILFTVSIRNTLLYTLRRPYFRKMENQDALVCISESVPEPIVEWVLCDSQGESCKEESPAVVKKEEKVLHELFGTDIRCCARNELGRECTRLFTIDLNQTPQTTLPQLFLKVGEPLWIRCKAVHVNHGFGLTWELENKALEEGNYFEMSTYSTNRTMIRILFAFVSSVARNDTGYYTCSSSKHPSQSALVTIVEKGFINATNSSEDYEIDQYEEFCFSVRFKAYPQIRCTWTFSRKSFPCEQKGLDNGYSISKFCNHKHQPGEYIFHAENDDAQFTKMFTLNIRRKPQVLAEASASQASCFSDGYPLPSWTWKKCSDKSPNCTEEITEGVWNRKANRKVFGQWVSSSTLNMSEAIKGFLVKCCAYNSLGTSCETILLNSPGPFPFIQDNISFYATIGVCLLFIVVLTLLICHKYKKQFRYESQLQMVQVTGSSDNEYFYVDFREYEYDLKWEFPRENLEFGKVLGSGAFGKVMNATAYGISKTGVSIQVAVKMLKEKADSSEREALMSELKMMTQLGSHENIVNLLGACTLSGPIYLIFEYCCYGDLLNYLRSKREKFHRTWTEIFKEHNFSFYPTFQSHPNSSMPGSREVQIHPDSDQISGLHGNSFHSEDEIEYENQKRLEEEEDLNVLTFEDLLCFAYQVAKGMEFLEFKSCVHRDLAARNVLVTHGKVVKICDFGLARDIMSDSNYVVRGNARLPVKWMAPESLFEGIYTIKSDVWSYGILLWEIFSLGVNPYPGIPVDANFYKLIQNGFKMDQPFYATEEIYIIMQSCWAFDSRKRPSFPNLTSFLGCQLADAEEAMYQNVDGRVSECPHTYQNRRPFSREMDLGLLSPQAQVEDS
As to the kind of experiment: Inhibition of FLT3 (unknown origin) incubated for 10 mins using FAM-labeled peptide and ATP by mobility shift assay. The gist of the method: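 Mobility shift assay in 384-well plates. Kinase buffer: 50 mM HEPES pH 7.5, 10 mM MgCl2, 0.0015% Brij-35, 2 mM DTT. Compound, diluted from a 500 μM DMSO stock, preincubated with enzyme 10 min at room temperature. FAM-labelled peptide and ATP then added and the reaction run at 28 °C. Stopped with EDTA-containing buffer and read on Caliper. Inhibition = (max−conversion)/(max−min)×100, with DMSO wells as max and enzyme-free wells as min.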

The subject of assay [2] is PC-3. Nature of the assay: Cytotoxicity against human PC3 cells assessed as reduction in cell viability incubated for 72 hrs by MTT assay. The assay is classed as functional, cell-based. The method in brief:
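Cells grown in MEM with 10% FBS; about 4×10^3 cells per well, pre-incubated 24 h at 37 °C in 5% CO2, then exposed to compound for 72 h. Seven concentrations, threefold serial dilution from 100 ug/mL initial. MTT at 5 µg/mL terminal concentration for 4 h; formazan dissolved in DMSO, absorbance read at 492 nm against 630 nm reference. IC50 is the average of two determinations.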
(In general: Formazan colour is commonly taken as a measure of viable cells.)

Assay [3] has as its system A549. Nature of the assay: Induction of morphological changes in human A549 cells assessed as induction of nucleus bright green staining at 1.85 uM incubated for 12 hrs by acridine orange dye based inverted microscopy and fluorescence microscopy. It counts as functional, cell-based. The method in brief:
(§1)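 Untreated control included. A549 cells exposed 12 h at 1.85 μM, then single-stained with acridine orange. Nuclei and morphology examined by inverted and fluorescence microscopy.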

Assay [4] relates to A549. Nature of the assay: Induction of morphological changes in human A549 cells assessed as induction of DNA fragmentation at 1.85 uM incubated for 12 hrs by acridine orange dye based inverted microscopy and fluorescence microscopy. It counts as functional, cell-based. The gist of the method:
as §1

For assay [5], the system named is A549. Nature of the assay: Induction of apoptosis in human A549 cells assessed as necrotic cell level at 3 uM incubated for 48 hrs by Annexin VFITC and propidium iodide staining based flow cytometry (reference value: 2.69%). It counts as functional. The method in brief: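 A549 cells seeded in RPMI 1640 and treated 48 h at 3, 6 or 12 µM. Cells then stained with Annexin V-FITC plus propidium iodide, 30 min at 4 °C in the dark, and analysed on a FACS Calibur flow cytometer.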
A general note: In flow cytometry, cells or beads pass a laser one at a time.

As for `CNC(=O)c1cc(Oc2ccc(C3=NNC(c4cccc(Br)c4)C3)cc2)ccn1` (stereo unspecified), the IC50 in assay [1] turned out to be 5.2 µM; in assay [2] (PC-3, 72 h), 3.54 µM. Also, the Activity result in assay [2] is “Dose-dependent effect”; in assay [5], 4.49%. Besides, the result in assay [3] and in assay [4] was Active.

(Values after ChEMBL document CHEMBL4177575 (Bioorg Med Chem, 2017).)
